Data reported in ChEMBL document CHEMBL4364301 (Eur J Med Chem, 2019).

Columns and labels:
Assay type in all cases: functional
DU-145 [1] = experiment: Antiproliferative activity against human DU145 cells assessed as reduction in cell growth incubated for 96 hrs by propidium iodide based 2D monolayer assay; details: DU-145, 96 h
Summary of the method: (§1)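 After 24 h recovery, compound in medium or medium alone (control wells) was added at 10 half-log concentrations from 0.0032 to 100 µM, in triplicate, with at most 0.3% DMSO. After 96 h, wells were PBS-washed, stained with 7 µg/ml PI and 0.1% Triton X-100, and fluorescence read at 530/620 nm. IC50 came from a 4-parameter fit, geometric mean.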

CWR22R [2] = experiment: Antiproliferative activity against human 22Rv1 cells assessed as reduction in cell growth incubated for 96 hrs by propidium iodide based 2D monolayer assay; details: 22Rv1, 96 h; summary of the method: as §1
LNCaP [3] = experiment: Antiproliferative activity against human LNCAP cells assessed as reduction in cell growth incubated for 96 hrs by propidium iodide based 2D monolayer assay; summary of the method: as §1
VCaP [4] = experiment: Antiproliferative activity against human VCaP cells assessed as reduction in cell growth incubated for 96 hrs by propidium iodide based 2D monolayer assay
Summary of the method: (§2)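 VCaP cells in RPMI 1640 with 10% FCS at 37 °C, 5% CO2, seeded 4,000–20,000 cells/well and left 24 h before dosing. Compounds from DMSO stocks were diluted in half-log steps in medium, 10 concentrations 0.0032–100 μM, triplicate wells, max 0.3% DMSO. After 96 h, cells were washed, stained with 7 μg/ml propidium iodide plus 0.1% Triton X-100 for 1–2 h at room temperature, and fluorescence read at ex 530/em 620 nm.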

VCaP [5] = experiment: Antiproliferative activity against human VCaP cells assessed as T/C value at 1 x 10^-2 uM incubated for 96 hrs by propidium iodide based 2D monolayer assay
Summary of the method: as §1, with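 “Cells were kept in RPMI 1640 with 25 mM HEPES, 10% FCS and gentamicin at 37 °C under 5% CO2, and plated at 4,000-20,000 cells/well. After 24” for “After 24”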

VCaP [6] = experiment: Antiproliferative activity against human VCaP cells assessed as T/C value at 3.2 x 10^-2 uM incubated for 96 hrs by propidium iodide based 2D monolayer assay; summary of the method: as §2
VCaP [7] = experiment: Antiproliferative activity against human VCaP cells assessed as T/C value at 1 x 10^-1 uM incubated for 96 hrs by propidium iodide based 2D monolayer assay
Summary of the method: as §1, with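 “Cells were kept in RPMI 1640 with 25 mM HEPES, 10% FCS and gentamicin at 37 °C under 5% CO2, and plated at 4,000-20,000 cells/well. After 24” for “After 24”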

VCaP [8] = experiment: Antiproliferative activity against human VCaP cells assessed as T/C value at 3.2 x 10^-1 uM incubated for 96 hrs by propidium iodide based 2D monolayer assay; summary of the method: as §2
VCaP [9] = experiment: Antiproliferative activity against human VCaP cells assessed as T/C value at 1 uM incubated for 96 hrs by propidium iodide based 2D monolayer assay
Summary of the method: as §1, with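 “Cells were kept in RPMI 1640 with 25 mM HEPES, 10% FCS and gentamicin at 37 °C under 5% CO2, and plated at 4,000-20,000 cells/well. After 24” for “After 24”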

VCaP [10] = experiment: Antiproliferative activity against human VCaP cells assessed as T/C value at 3.2 uM incubated for 96 hrs by propidium iodide based 2D monolayer assay
Summary of the method: as §1, with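 “Cells were kept in RPMI 1640 with 25 mM HEPES, 10% FCS and gentamicin at 37 °C under 5% CO2, and plated at 4,000-20,000 cells/well. After 24” for “After 24”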

VCaP [11] = experiment: Antiproliferative activity against human VCaP cells assessed as T/C value at 3.2 x 10^1 uM incubated for 96 hrs by propidium iodide based 2D monolayer assay; summary of the method: as §2
VCaP [12] = experiment: Antiproliferative activity against human VCaP cells assessed as T/C value at 1 x 10^2 uM incubated for 96 hrs by propidium iodide based 2D monolayer assay
Summary of the method: as §1, with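 “Cells were kept in RPMI 1640 with 25 mM HEPES, 10% FCS and gentamicin at 37 °C under 5% CO2, and plated at 4,000-20,000 cells/well. After 24” for “After 24”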

LNCaP [13] = experiment: Antiproliferative activity against human LNCAP cells assessed as T/C value at 1 x 10^-2 uM incubated for 96 hrs by propidium iodide based 2D monolayer assay
Summary of the method: as §1, with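 “Cells were kept in RPMI 1640 with 25 mM HEPES, 10% FCS and gentamicin at 37 °C under 5% CO2, and plated at 4,000-20,000 cells/well. After 24” for “After 24”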

LNCaP [14] = experiment: Antiproliferative activity against human LNCAP cells assessed as T/C value at 3.2 x 10^-2 uM incubated for 96 hrs by propidium iodide based 2D monolayer assay
Summary of the method: as §1, with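 “Cells were kept in RPMI 1640 with 25 mM HEPES, 10% FCS and gentamicin at 37 °C under 5% CO2, and plated at 4,000-20,000 cells/well. After 24” for “After 24”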

LNCaP [15] = experiment: Antiproliferative activity against human LNCAP cells assessed as T/C value at 1 uM incubated for 96 hrs by propidium iodide based 2D monolayer assay
Summary of the method: as §1, with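 “Cells were kept in RPMI 1640 with 25 mM HEPES, 10% FCS and gentamicin at 37 °C under 5% CO2, and plated at 4,000-20,000 cells/well. After 24” for “After 24”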

LNCaP [16] = experiment: Antiproliferative activity against human LNCAP cells assessed as T/C value at 3.2 uM incubated for 96 hrs by propidium iodide based 2D monolayer assay
Summary of the method: as §1, with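 “Cells were kept in RPMI 1640 with 25 mM HEPES, 10% FCS and gentamicin at 37 °C under 5% CO2, and plated at 4,000-20,000 cells/well. After 24” for “After 24”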

LNCaP [17] = experiment: Antiproliferative activity against human LNCAP cells assessed as T/C value at 3.2 x 10^1 uM incubated for 96 hrs by propidium iodide based 2D monolayer assay
Summary of the method: as §1, with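 “Cells were kept in RPMI 1640 with 25 mM HEPES, 10% FCS and gentamicin at 37 °C under 5% CO2, and plated at 4,000-20,000 cells/well. After 24” for “After 24”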

CWR22R [18] = experiment: Antiproliferative activity against human 22Rv1 cells assessed as T/C value at 3.2 x 10^-3 uM incubated for 96 hrs by propidium iodide based 2D monolayer assay
Summary of the method: as §1, with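 “Cells were kept in RPMI 1640 with 25 mM HEPES, 10% FCS and gentamicin at 37 °C under 5% CO2, and plated at 4,000-20,000 cells/well. After 24” for “After 24”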

CWR22R [19] = experiment: Antiproliferative activity against human 22Rv1 cells assessed as T/C value at 1 x 10^-2 uM incubated for 96 hrs by propidium iodide based 2D monolayer assay
Summary of the method: as §1, with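 “Cells were kept in RPMI 1640 with 25 mM HEPES, 10% FCS and gentamicin at 37 °C under 5% CO2, and plated at 4,000-20,000 cells/well. After 24” for “After 24”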

CWR22R [20] = experiment: Antiproliferative activity against human 22Rv1 cells assessed as T/C value at 3.2 x 10^-1 uM incubated for 96 hrs by propidium iodide based 2D monolayer assay
Summary of the method: as §1, with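 “Cells were kept in RPMI 1640 with 25 mM HEPES, 10% FCS and gentamicin at 37 °C under 5% CO2, and plated at 4,000-20,000 cells/well. After 24” for “After 24”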

CWR22R [21] = experiment: Antiproliferative activity against human 22Rv1 cells assessed as T/C value at 1 uM incubated for 96 hrs by propidium iodide based 2D monolayer assay
Summary of the method: as §1, with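 “Cells were kept in RPMI 1640 with 25 mM HEPES, 10% FCS and gentamicin at 37 °C under 5% CO2, and plated at 4,000-20,000 cells/well. After 24” for “After 24”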

CWR22R [22] = experiment: Antiproliferative activity against human 22Rv1 cells assessed as T/C value at 3.2 uM incubated for 96 hrs by propidium iodide based 2D monolayer assay
Summary of the method: as §1, with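 “Cells were kept in RPMI 1640 with 25 mM HEPES, 10% FCS and gentamicin at 37 °C under 5% CO2, and plated at 4,000-20,000 cells/well. After 24” for “After 24”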

CWR22R [23] = experiment: Antiproliferative activity against human 22Rv1 cells assessed as T/C value at 1 x 10^1 uM incubated for 96 hrs by propidium iodide based 2D monolayer assay
Summary of the method: as §1, with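 “Cells were kept in RPMI 1640 with 25 mM HEPES, 10% FCS and gentamicin at 37 °C under 5% CO2, and plated at 4,000-20,000 cells/well. After 24” for “After 24”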

CWR22R [24] = experiment: Antiproliferative activity against human 22Rv1 cells assessed as T/C value at 3.2 x 10^1 uM incubated for 96 hrs by propidium iodide based 2D monolayer assay
Summary of the method: as §1, with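 “Cells were kept in RPMI 1640 with 25 mM HEPES, 10% FCS and gentamicin at 37 °C under 5% CO2, and plated at 4,000-20,000 cells/well. After 24” for “After 24”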

DU-145 [25] = experiment: Antiproliferative activity against human DU145 cells assessed as T/C value at 3.2 x 10^-3 uM incubated for 96 hrs by propidium iodide based 2D monolayer assay; summary of the method: as §1
DU-145 [26] = experiment: Antiproliferative activity against human DU145 cells assessed as T/C value at 3.2 x 10^-2 uM incubated for 96 hrs by propidium iodide based 2D monolayer assay; summary of the method: as §1
DU-145 [27] = experiment: Antiproliferative activity against human DU145 cells assessed as T/C value at 3.2 x 10^-1 uM incubated for 96 hrs by propidium iodide based 2D monolayer assay; summary of the method: as §1
DU-145 [28] = experiment: Antiproliferative activity against human DU145 cells assessed as T/C value at 1 uM incubated for 96 hrs by propidium iodide based 2D monolayer assay; summary of the method: as §1
DU-145 [29] = experiment: Antiproliferative activity against human DU145 cells assessed as T/C value at 3.2 uM incubated for 96 hrs by propidium iodide based 2D monolayer assay
Summary of the method: as §1, with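 “Cells were kept in RPMI 1640 with 25 mM HEPES, 10% FCS and gentamicin at 37 °C under 5% CO2, and plated at 4,000-20,000 cells/well. After 24” for “After 24”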

DU-145 [30] = experiment: Antiproliferative activity against human DU145 cells assessed as T/C value at 1 x 10^1 uM incubated for 96 hrs by propidium iodide based 2D monolayer assay; summary of the method: as §1
DU-145 [31] = experiment: Antiproliferative activity against human DU145 cells assessed as T/C value at 3.2 x 10^1 uM incubated for 96 hrs by propidium iodide based 2D monolayer assay
Summary of the method: as §1, with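 “Cells were kept in RPMI 1640 with 25 mM HEPES, 10% FCS and gentamicin at 37 °C under 5% CO2, and plated at 4,000-20,000 cells/well. After 24” for “After 24”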

DU-145 [32] = experiment: Antiproliferative activity against human DU145 cells assessed as T/C value at 1 x 10^2 uM incubated for 96 hrs by propidium iodide based 2D monolayer assay
Summary of the method: as §1, with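 “Cells were kept in RPMI 1640 with 25 mM HEPES, 10% FCS and gentamicin at 37 °C under 5% CO2, and plated at 4,000-20,000 cells/well. After 24” for “After 24”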

IC50 (DU-145 [1]): 100 µM
IC50 (LNCaP [3]): 3.4 µM
IC50 (VCaP [4]): 100 µM
Structure (SMILES): CC1(C)C(=O)N(c2cccc(S(F)(F)(F)(F)F)c2)C(=S)N1c1cccc(C(F)(F)F)c1
IC70 (DU-145 [1]): > 100 µM
IC50 (CWR22R [2]): 100 µM
IC70 (CWR22R [2]): > 100 µM
IC70 (LNCaP [3]): 4.31 µM
IC70 (VCaP [4]): > 100 µM
T/C (VCaP [5]): 82%
T/C (VCaP [6]): 87%
T/C (VCaP [7]): 80%
T/C (VCaP [8]): 87%
T/C (VCaP [9]): 84%
T/C (VCaP [10]): 71%
T/C (VCaP [11]): 63%
T/C (VCaP [12]): 60%
T/C (LNCaP [13]): 94%
T/C (LNCaP [14]): 73%
T/C (LNCaP [15]): 74%
T/C (LNCaP [16]): 63%
T/C (LNCaP [17]): 33%
T/C (CWR22R [18]): 94%
T/C (CWR22R [19]): 96%
T/C (CWR22R [20]): 98%
T/C (CWR22R [21]): 85%
T/C (CWR22R [22]): 79%
T/C (CWR22R [23]): 69%
T/C (CWR22R [24]): 58%
T/C (DU-145 [25]): 101%
T/C (DU-145 [26]): 96%
T/C (DU-145 [27]): 108%
T/C (DU-145 [28]): 108%
T/C (DU-145 [29]): 105%
T/C (DU-145 [30]): 83%
T/C (DU-145 [31]): 85%
T/C (DU-145 [32]): 76%
